Data taken from paper PMC2775513 (Neuroscience, 2009).

What was measured:
[1] = test system: cultured rat hypothalamic neurons; assay: Cytosolic Ca2+ measurement; assay type: cell-based; conditions: for neurons responding with fast calcium transient followed by oscillations / mean amplitude of the first spike, fast calcium transient followed by oscillations: INSL7 n=8/158, C-INSL7 n=11/276
Method in brief: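 Hypothalamic neurons from 1–3-day-old rats were papain-dissociated and cultured 5 days in Neurobasal-A/10% FCS with 1 μM cytosine arabinoside, then serum-free for 12 hr. Cells were loaded with 5 μM fura-2 AM (45 min, room temperature, dark), de-esterified 45 min, then superfused with HBSS at 1 ml/min. Peptide was applied at 10–1000 nM. 340/380 ratio (emission 510 nm, 0.3 Hz) was converted to [Ca2+]i.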

[2] = test system: cultured rat hypothalamic neurons; assay: Membrane potential, optical imaging using DiSBAC4; assay type: cell-based; conditions: 100 nM, DiSBAC4(3); for mean amplitude of membrane depolarization / mean amplitude of membrane hyperpolarization: resting potential −53 ± 2.1 mV; for mean amplitude of membrane depolarization: C-INSL7 n=7/153, INSL7 n=4; for mean amplitude of membrane hyperpolarization: C-INSL7 n=15/153, INSL7 n=6
Method in brief: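 Cultured neonatal rat hypothalamic neurons were loaded 30 min with DiSBAC4(3) in HBSS and superfused with 100 nM peptide. Fluorescence (excitation 480, emission 540 nm) was recorded at 10 points/min, background-subtracted. Calibration used 1 μM gramicidin in Na+-free solution with 17, 25 or 80 mM K+ (potentials by Nernst equation): a 1.092 fluorescence change equals 1 mV.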

[3] = test system: C-INSL7 antiserum (rabbit polyclonal); conditions: ELISA; ref Phoenix Pharmaceuticals, Inc.; cited from earlier work
[4] = test system: C-INSL7 antiserum (rabbit polyclonal); assay: Pre-absorption of C-INSL7 antiserum, immunohistochemistry of rat pons sections; conditions: 1 μg/ml overnight
[5] = test system: cultured rat hypothalamic neurons; assay: Cytosolic Ca2+ measurement; assay type: cell-based; conditions: for mean amplitude of the first spike of [Ca2+]i oscillations, Ca2+-free / rapid and transitory increase in [Ca2+]i (single spike, no plateau), Ca2+-free: Ca2+-free HBSS with 2.5 mM EGTA; for mean amplitude of the first spike of [Ca2+]i oscillations, Ca2+-free: INSL7 n=5/76, C-INSL7 n=7; for rapid and transitory increase in [Ca2+]i (single spike, no plateau), Ca2+-free: INSL7 n=11/76, C-INSL7 n=15
Method in brief: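 Cultured neonatal rat hypothalamic neurons (5 days, serum withdrawn 12 hr before) were loaded with 5 μM fura-2 AM for 45 min at room temperature and de-esterified 45 min. They were superfused with Ca2+-free HBSS containing 2.5 mM EGTA, and 100 nM peptide was applied. [Ca2+]i was derived from the 340/380 excitation ratio (emission 510 nm, 0.3 Hz). Responding cells were counted against cells tested.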

[6] = test system: [125I]C-INSL7 binding sites, rat brain membranes; assay: [125I]C-INSL7 binding to rat brain membranes; conditions: for inhibition of [125I]C-INSL7 binding: 1 to 1000 nM unlabeled peptide, ~0.3 nM [125I]C-INSL7, three independent experiments
GPCR142 = conditions: printed GPR142; ref Liu et al., 2003a, b; cited from earlier work
GPCR135 [7] = conditions: printed GPR135; ref Liu et al., 2003a, b; cited from earlier work
GPCR142 (Homo sapiens) = GPCR142 (Homo sapiens) (UniProt Q8TDU9); assay: radioligand binding; conditions: cited from earlier work
UniProt Q8TDU9, sequence (Q8TDU9 whole entry): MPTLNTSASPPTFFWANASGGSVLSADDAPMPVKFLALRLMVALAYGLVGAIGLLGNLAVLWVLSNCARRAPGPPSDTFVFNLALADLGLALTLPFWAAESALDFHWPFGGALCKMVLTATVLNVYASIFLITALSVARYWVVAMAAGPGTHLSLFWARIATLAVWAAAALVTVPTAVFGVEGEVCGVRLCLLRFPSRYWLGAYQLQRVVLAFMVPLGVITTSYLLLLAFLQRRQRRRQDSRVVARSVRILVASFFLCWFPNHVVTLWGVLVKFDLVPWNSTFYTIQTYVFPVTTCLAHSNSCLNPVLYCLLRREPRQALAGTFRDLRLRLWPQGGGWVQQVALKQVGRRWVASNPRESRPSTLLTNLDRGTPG

GPCR135 (Homo sapiens) = GPCR135 (Homo sapiens) (UniProt Q9NSD7); assay: radioligand binding; conditions: cited from earlier work
UniProt Q9NSD7, sequence (Q9NSD7 whole entry): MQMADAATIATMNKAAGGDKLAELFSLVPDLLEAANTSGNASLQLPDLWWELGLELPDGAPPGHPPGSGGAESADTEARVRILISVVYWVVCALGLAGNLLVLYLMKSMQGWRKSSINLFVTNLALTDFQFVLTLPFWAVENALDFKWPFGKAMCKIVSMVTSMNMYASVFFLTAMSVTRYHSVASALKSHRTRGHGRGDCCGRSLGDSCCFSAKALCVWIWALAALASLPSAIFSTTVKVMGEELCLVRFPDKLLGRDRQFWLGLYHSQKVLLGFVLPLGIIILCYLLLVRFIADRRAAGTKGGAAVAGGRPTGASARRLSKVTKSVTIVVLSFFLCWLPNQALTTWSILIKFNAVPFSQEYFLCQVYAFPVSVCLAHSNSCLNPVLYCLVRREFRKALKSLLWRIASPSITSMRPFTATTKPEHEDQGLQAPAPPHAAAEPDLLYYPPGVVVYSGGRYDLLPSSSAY

GPCR145 = conditions: cells over-expressing GPCR145 (so in the source); ref Liu et al., 2003 a, b; cited from earlier work
GPCR135 [8] = conditions: cells over-expressing GPCR135; ref Liu et al., 2003 a, b; cited from earlier work

relaxin 3, sequence (Q8WXF3 119-142): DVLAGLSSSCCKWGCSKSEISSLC

With ryanodine [reference compound] as the substance, how does the “effect of ryanodine pretreatment on C-INSL7-induced [Ca2+]i oscillations” value ([1]; ryanodine 5 μM, 15 min, C-INSL7 100 nM) read?
Its value is “abolishing the [Ca^2+]i oscillations”.

Which “fraction of neurons depolarized (n responding/tested)” value [2] does the source give for “C-peptide of human preproinsulin-like peptide 7 [C-INSL7]” here?
The value was 7/153.

And the “fraction of neurons hyperpolarized (n responding/tested)” value [2]?
The value was 15/153.

What about the “mean amplitude of membrane depolarization” value [2] of the same substance?
Its value is 11 ± 1.6 mV.

And the “mean amplitude of membrane hyperpolarization” value [2]?
The value was 7 ± 1.3 mV.

And the “cross-reactivity with C-INSL7 antiserum” value [3]?
Its value is 100%.

And the “immunoreactivity after pre-absorption of C-INSL7 antiserum with peptide” value [4]?
The value was “immunoreactivity was not detected”.

And the “mean amplitude of the first spike of [Ca2+]i oscillations, Ca2+-free” value ([5]; 100 nM)?
The value was 497 ± 3.6 nM.

What about the “rapid and transitory increase in [Ca2+]i (single spike, no plateau), Ca2+-free” value ([5]; 100 nM) of the same substance?
Its value is 231 ± 2.6 nM.

What about the “cells responding with calcium oscillations, Ca2+-free” value ([5]; 100 nM, Ca2+-free saline, 7 cells) of the same substance?
The value was 5%.

What about the “cells responding with single Ca2+ spike, Ca2+-free” value ([5]; 100 nM, Ca2+-free saline, 15 cells) of the same substance?
The value was 11%.

And the “inhibition of [125I]C-INSL7 binding” value [6]?
The value was “in a dose-dependent manner”.

And the Bmax ([6]; homologous competition, ~0.3 nM [125I]C-INSL7, pH 7.4, room temperature, 1 hr, nonspecific: 1 μM C-INSL7, n=3)?
Its Bmax is 45.4 ± 20.5 fmol/mg protein.

What about the Kd ([6]; homologous competition, ~0.3 nM [125I]C-INSL7, ~0.5 mg membranes, pH 7.4, room temperature, 1 hr, nonspecific: 1 μM C-INSL7, n=3) of the same substance?
Its Kd is 17.7 ± 8.2 nM.

And the “concentration of maximum inhibition of [125I]C-INSL7 binding” value ([6]; unlabeled peptide 1 to 1000 nM)?
Its value is 500 nM.

What about the “amplitude of the first spike of [Ca2+]i oscillations” value ([1]; 10 nM, HBSS, fura-2, n = 6) of the same substance?
Its value is 137 ± 2.6 nM.

And the “stable (sustained) [Ca2+]i elevation” value ([1]; 10 nM, HBSS, fura-2, n = 6)?
Its value is 118 ± 2.4 nM.

What about the “neurons responding with fast and sustained increase in [Ca2+]i” value ([1]; 100 nM, HBSS, 36 of 276) of the same substance?
The value was 13%.

What about the “neurons responding with fast calcium transient followed by oscillations” value ([1]; 100 nM, HBSS) of the same substance?
Its value is 4%.

And the “mean amplitude of the first spike, fast calcium transient followed by oscillations” value ([1]; 100 nM, HBSS, fura-2)?
The value was 763 ± 4.2 nM.

What about the “mean amplitude of fast and sustained increase in [Ca2+]i” value ([1]; 100 nM, HBSS, fura-2, n=36/276) of the same substance?
The value was 405 ± 3.1 nM.

And the “amplitude of the first spike of [Ca2+]i oscillations” value ([1]; 1,000 nM, HBSS, fura-2, n = 7)?
The value was 1051 ± 9.8 nM.

And the “mean amplitude of fast and sustained increase in [Ca2+]i” value ([1]; 1,000 nM, HBSS, fura-2, n = 8)?
The value was 731 ± 4.7 nM.

And the “concentration dependence of calcium oscillations” value ([1]; 10, 100 and 1000 nM, HBSS)?
The value was “also in a concentration-dependent manner”.

And the “concentration dependence of fast and sustained increase in [Ca2+]i” value ([1]; 10, 100 and 1000 nM, HBSS)?
The value was “in a concentration-dependent manner”.

What about the “Δ[Ca2+]i, fast and sustained rise, after ryanodine pretreatment” value ([1]; C-INSL7 100 nM, ryanodine 5 μM, 15 min pretreatment, n = 7) of the same substance?
The value was 391 ± 3.6 nM.

Which results are given for “insulin-like peptide 7 [INSL7, reference compound]”?
mean amplitude of membrane depolarization [2]: 9 ± 2.6 mV; mean amplitude of membrane hyperpolarization [2]: 5 ± 1.8 mV; binding affinity (GPCR142): high affinity; mean amplitude of the first spike of [Ca2+]i oscillations, Ca2+-free ([5]; 100 nM): 583 ± 7.4 nM; rapid and transitory increase in [Ca2+]i (single spike, no plateau), Ca2+-free ([5]; 100 nM): 307 ± 4.2 nM; fraction of neurons with [Ca2+]i oscillations, Ca2+-free (n responding/tested) ([5]; 100 nM, Ca2+-free medium): 5/76; effect of Ca2+-free solution on calcium spike ([5]; type 1 response, Ca2+-free vs normal solution): not significantly altered in a Ca^2+-free solution; inhibition of [125I]C-INSL7 binding [6]: did not inhibit; neurons responding with fast calcium transient followed by oscillations ([1]; 100 nM, HBSS): 5%; mean amplitude of the first spike, fast calcium transient followed by oscillations ([1]; 100 nM, HBSS, fura-2): 1268 ± 39 nM; mean increase of [Ca2+]i, fast, transitory ([1]; 100 nM, HBSS, fura-2, n=27/158): 817 ± 6.3 nM; neurons responding with fast, transitory increase of [Ca2+]i ([1]; 100 nM, HBSS, n=27/158): 17%; binding affinity (GPCR135 [7]): high affinity

Which Kd (GPCR142 (Homo sapiens)) does the source give for relaxin 3 (from UniProt Q8WXF3) here?
The Kd was 1.9 nM.

What about the Kd (GPCR135 (Homo sapiens)) of the same substance?
Its Kd is 0.31 nM.

What does the source list for “Recombinant human relaxin 3: Recombinant human relaxin 3”?
GTPγS binding (GPCR145): potently stimulated; cAMP formation (GPCR145): inhibited; GTPγS binding (GPCR135 [8]): potently stimulated; cAMP formation (GPCR135 [8]): inhibited
